Values after ≈ are worked out from the molar mass of the structure shown.
Experiments:
Format in all cases: functional
[1] = system: Staphylococcus aureus; experiment: Antimicrobial activity against Staphylococcus aureus ATCC 9144 after 24 hrs using thiazoyl blue by agar overlay bioautography method
Method in brief: (§1)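 Agar-overlay TLC bioautography. Stock samples (10 mg/mL) were serially diluted to 5.0, 1.0, 0.05 and 0.001 mg/mL, spotted on silica gel TLC plates and dried. Plates were overlaid with Sabouraud dextrose agar seeded with 24-h cultures and run in duplicate. Incubation was 24 h at 37 °C for S. aureus and E. coli, and 25 °C for B. subtilis, P. aeruginosa and C. albicans. Plates were then sprayed with MTT and incubated a further 4 h. MIQ was the lowest loading giving a white inhibition zone.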

[2] = system: Bacillus subtilis; experiment: Antimicrobial activity against Bacillus subtilis ATCC 6633 after 24 hrs using thiazoyl blue by agar overlay bioautography method; method in brief: as §1
[3] = system: Pseudomonas aeruginosa; experiment: Antimicrobial activity against Pseudomonas aeruginosa NCTC 10332 after 24 hrs using thiazoyl blue by agar overlay bioautography method; method in brief: as §1
[4] = system: Candida albicans; experiment: Antimicrobial activity against Candida albicans ATCC 10231 after 24 hrs using thiazoyl blue by agar overlay bioautography method; method in brief: as §1
[5] = system: Escherichia coli; experiment: Antimicrobial activity against Escherichia coli ATCC 11229 after 24 hrs using thiazoyl blue by agar overlay bioautography method; method in brief: as §1
[6] = system: Radical scavenging activity; experiment: Antioxidant activity assessed as DPPH radical scavenging activity after 30 mins by spectrophotometric analysisic analysis
Method in brief: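 Methanolic samples (0.005–0.5 mg/mL) were mixed 1:1 by volume with 2% DPPH and incubated in the dark at room temperature. Absorbance at 517 nm was read at 0.5, 1, 3, 6 and 24 h. Percent scavenged = (A_blank − A_sample)/A_blank × 100, with the blank being DPPH without sample. Ascorbic acid served as reference. Run in triplicate.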

[7] = Antioxidant activity assessed as H2O2 scavenging activity at 12.5 to 250 ug/mL after 30 mins by spectrophotometric analysisic analysis
Method in brief: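 Hydrogen peroxide (32.7 mM in PBS, pH 7.4; 0.6 mL) was combined with 0.05–1 mL of 1 mg/mL extract or standard (gallic acid, ascorbic acid) and made up to 4 mL with water. A230 was read before and after 30 min. Background correction used buffer without peroxide. Percent scavenged = (A0 − A1)/A0 × 100.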

Compound | MIC [1] [µg] | MIC [2] [µg] | MIC [3] [µg] | MIC [4] [µg] | MIC [5] [µg] | EC50 [6] [µg/mL] | Activity [7] [%]
CCCCCCCCCCCCCCCCCCCCCC(=O)O [BEHENIC ACID] | 50 | 50 | 50 | 50 | 50 | – | –
N#C/C=C1/C=C[C@@H](O)[C@H](O)[C@H]1O[C@@H]1O[C@H](CO)[C@@H](O)[C@H](O)[C@H]1O [GRIFFONIN] | 50 | 50 | 50 | 50 | 50 | – | –
O=C1C=C2C=C[C@@H](O)[C@H](O)[C@H]2O1 [GRIFFONILIDE] | 50 | 50 | 50 | 50 | 50 | – | –
O=C(N[C@H](CO)[C@H](O)c1ccc([N+](=O)[O-])cc1)C(Cl)Cl [CHLORAMPHENICOL] | 0.001 | 0.001 | 0.001 | 0.001 | 0.001 | – | –
O=C(O)c1cc(O)c(O)c(O)c1 [GALLIC ACID] | 50 | 50 | 50 | 50 | 50 | 1.85 (≈ 10.9 µM) | > 50
OC[C@H]1O[C@@](CO)(O[C@H]2O[C@H](CO)[C@@H](O)[C@H](O)[C@H]2O)[C@@H](O)[C@@H]1O [SUCROSE] | 50 | 50 | 50 | 50 | 50 | – | –
CCCCCCCC/C=C\CCCCCCCC(=O)O [OLEIC ACID] | 50 | 50 | 50 | 50 | 50 | – | –
CC[C@H](CC[C@@H](C)[C@H]1CC[C@H]2[C@@H]3CC=C4C[C@@H](O)CC[C@]4(C)[C@H]3CC[C@]12C)C(C)C [BETA-SITOSTEROL] | 50 | 50 | 50 | 50 | 50 | – | –
O=C(O)c1ccc(O)c(O)c1 [PROTOCATECHUIC ACID] | 50 | 50 | 50 | 50 | 50 | – | –
O=C1O[C@H]([C@@H](O)CO)C(O)=C1O [ASCORBIC ACID] | – | – | – | – | – | 41.08 (≈ 233 µM) | > 50
CCO[C@@H]1[C@@H](O)[C@H](O)[C@@H](CO)O[C@@H]1O | 50 | 50 | 50 | 50 | 50 | – | –

Reference: ChEMBL document CHEMBL1817655, “Tylosema esculentum extractives and their bioactivity” (Bioorg Med Chem, 2011)
